Test results reported in ChEMBL document CHEMBL3853270, “Influence of Birch Bark Triterpenes on Keratinocytes and Fibroblasts from Diabetic and Nondiabetic Donors” (2016).
Activity calls are given as the source filed them. No cut-off for these calls is given here.

Experiments:
Fibroblast [1] = experiment: Effect on pro-inflammatory related gene expression in non-diabetic young human primary fibroblasts assessed as IL1R1 mRNA levels at 9.81 uM after 6 hrs by qPCR analysis; format: functional
Fibroblast [2] = experiment: Effect on actin cytoskeleton in human diabetic primary fibroblasts assessed as formation of thin elongated cellular body at 10 nM after 2 hrs by rhodamine phalloidin-staining based fluorescence microscopic analysis; format: functional
How it was run: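 Subconfluent cells on glass coverslips, collagen type I coated for fibroblasts; keratinocytes starved 2 days before stimulation. Exposure 2 h, then rhodamine-phalloidin staining (1:25 in PBS) and fluorescence microscopy. Controls were DMSO as solvent and PDGF (fibroblasts) or CNF1 (keratinocytes). Where used, p38-MAPK inhibitor LN 950 (100 nM) was added 30 min beforehand.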

Fibroblast [3] = experiment: Effect on chemokines related gene expression in diabetic adult human primary fibroblasts assessed as WDR26 mRNA levels at 9.81 uM after 6 hrs by qPCR analysis; format: functional
Keratinocyte [4] = experiment: Effect on growth factor related gene expression in non-diabetic young human primary keratinocytes assessed as PDGFB mRNA levels at 1.96 uM after 6 hrs by qPCR analysis; format: functional
How it was run: (§1)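 Primary human keratinocytes (nondiabetic young or adult, diabetic adult donors) were exposed to compound for 6 h, with 0.1% DMSO as solvent control. Total RNA came from 400 000 cells per sample and was assayed on a Fluidigm Biomark high-throughput qPCR chip. Results are fold change vs solvent control, from 2−4 independent experiments on two donors per group, with SD. Groups were compared by one-way ANOVA with Bonferroni post-test.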

Fibroblast [5] = experiment: Effect on pro-inflammatory related gene expression in non-diabetic young human primary fibroblasts assessed as PTGS2 mRNA levels at 1.96 uM after 6 hrs by qPCR analysis; format: functional
Fibroblast [6] = experiment: Effect on pro-inflammatory related gene expression in non-diabetic young human primary fibroblasts assessed as IL1R1 mRNA levels at 1.96 uM after 6 hrs by qPCR analysis; format: functional
Keratinocyte [7] = experiment: Effect on cellular connection related gene expression in non-diabetic adult human primary keratinocytes assessed as GJB2 mRNA levels at 9.81 uM after 6 hrs by qPCR analysis; format: functional
Fibroblast [8] = experiment: Effect on adhesion molecules related gene expression in diabetic adult human primary fibroblasts assessed as VCAM1 mRNA levels at 1.96 uM after 6 hrs by qPCR analysis; format: functional
How it was run: (§2)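 Dermal fibroblasts from nondiabetic adult and diabetic adult donors, exposed for 6 h at 1.96 or 9.81 μM. ICAM-1 and VCAM-1 mRNA measured by standard qRT-PCR, n = 3. Fold change versus 0.1% DMSO control, SD, one-way ANOVA with Bonferroni post-test.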

Fibroblast [9] = experiment: Effect on antioxidant related gene expression in non-diabetic adult human primary fibroblasts assessed as SOD2 mRNA levels at 9.81 uM after 6 hrs by qPCR analysis; format: functional
Fibroblast [10] = experiment: Effect on chemokines related gene expression in non-diabetic young human primary fibroblasts assessed as IL8 mRNA levels at 1.96 uM after 6 hrs by qPCR analysis; format: functional
How it was run: (§3)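 Primary human dermal fibroblasts (young or adult nondiabetic, adult diabetic donor) were treated for 6 h against a 0.1% DMSO solvent control. RNA from 320 000 cells per sample was measured by Fluidigm Biomark high-throughput qPCR. Values are fold change relative to solvent control, from four independent experiments, with SD. One-way ANOVA with Bonferroni post-test was applied.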

Fibroblast [11] = experiment: Effect on growth factors related gene expression in diabetic adult human primary fibroblasts assessed as FGF2 mRNA levels at 9.81 uM after 6 hrs by qPCR analysis; format: functional; how it was run: as §3
Keratinocyte [12] = experiment: Effect on chemokines related gene expression in non-diabetic young human primary keratinocytes assessed as CXCL10 mRNA levels at 1.96 uM after 6 hrs by qPCR analysis; format: functional; how it was run: as §1
Fibroblast [13] = experiment: Effect on pro-inflammatory related gene expression in non-diabetic young human primary fibroblasts assessed as IL6 mRNA levels at 9.81 uM after 6 hrs by qPCR analysis; format: functional
Fibroblast [14] = experiment: Effect on adhesion molecules related gene expression in non-diabetic adult human primary fibroblasts assessed as ICAM1 mRNA levels at 9.81 uM after 6 hrs by qPCR analysis; format: functional; how it was run: as §2
Fibroblast [15] = experiment: Effect on chemokines related gene expression in non-diabetic young human primary fibroblasts assessed as WDR26 mRNA levels at 9.81 uM after 6 hrs by qPCR analysis; format: functional; how it was run: as §3
Keratinocyte [16] = experiment: Effect on antioxidant related gene expression in non-diabetic adult human primary keratinocytes assessed as SOD2 mRNA levels at 9.81 uM after 6 hrs by qPCR analysis; format: functional
[17] = target: Transforming protein RhoA (Homo sapiens) (UniProt P61586); experiment: Activation of RhoA in human diabetic primary keratinocytes at 10 nM after 3 hrs by immunoblot method
How it was run: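 Keratinocytes from a diabetic adult donor; incubation 3 h for RhoA, 20 min for Cdc42 and Rac1. Lysates made in glycerol/Tris pH 7.4/NaCl/NP-40/MgCl2/PMSF buffer, spun at 4 °C. Active GTP-bound form pulled down on glutathione-sepharose with GST-Rhotekin (RhoA) or GST-PAK (Cdc42, Rac1) for 1 h at 4 °C. Total and pulled-down protein read by immunoblot with ECL; n = 3.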

Keratinocyte [18] = experiment: Effect on growth factor related gene expression in diabetic adult human primary keratinocytes assessed as VEGFA mRNA levels at 9.81 uM after 6 hrs by qPCR analysis; format: functional; how it was run: as §1
Keratinocyte [19] = experiment: Effect on growth factor related gene expression in diabetic adult human primary keratinocytes assessed as PDGFB mRNA levels at 1.96 uM after 6 hrs by qPCR analysis; format: functional; how it was run: as §1
Fibroblast [20] = experiment: Effect on chemokines related gene expression in non-diabetic young human primary fibroblasts assessed as CCL2 mRNA levels at 9.81 uM after 6 hrs by qPCR analysis; format: functional; how it was run: as §3
Fibroblast [21] = experiment: Effect on antiinflammatory related gene expression in non-diabetic adult human primary fibroblasts assessed as SOCS3 mRNA levels at 1.96 uM after 6 hrs by qPCR analysis; format: functional
How it was run: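 Primary dermal fibroblasts from one nondiabetic young, one nondiabetic adult and one diabetic adult donor; 320 000 cells per sample, 6 h at 1.96 or 9.81 μM. RNA measured on a high-throughput qPCR chip. Fold change versus 0.1% DMSO control, four independent experiments, SD, one-way ANOVA with Bonferroni post-test.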

Keratinocyte [22] = experiment: Effect on chemokines related gene expression in non-diabetic adult human primary keratinocytes assessed as CXCL10 mRNA levels at 9.81 uM after 6 hrs by qPCR analysis; format: functional
[23] = Upregulation of wound healing activity related soluble ICAM1 protein levels in non-diabetic adult human primary keratinocytes at 1.96 uM after 24 hrs by bead-based suspension array analysis; format: functional; details: Keratinocyte
Keratinocyte [24] = experiment: Effect on pro-inflammatory related gene expression in non-diabetic young human primary keratinocytes assessed as IL6 mRNA levels at 9.81 uM after 6 hrs by qPCR analysis; format: functional
Fibroblast [25] = experiment: Effect on chemokines related gene expression in diabetic adult human primary fibroblasts assessed as IL8 mRNA levels at 9.81 uM after 6 hrs by qPCR analysis; format: functional
Keratinocyte [26] = experiment: Effect on pro-inflammatory related gene expression in non-diabetic young human primary keratinocytes assessed as IL6 mRNA levels at 1.96 uM after 6 hrs by qPCR analysis; format: functional

Sequence of Transforming protein RhoA (Homo sapiens) (P61586 whole entry): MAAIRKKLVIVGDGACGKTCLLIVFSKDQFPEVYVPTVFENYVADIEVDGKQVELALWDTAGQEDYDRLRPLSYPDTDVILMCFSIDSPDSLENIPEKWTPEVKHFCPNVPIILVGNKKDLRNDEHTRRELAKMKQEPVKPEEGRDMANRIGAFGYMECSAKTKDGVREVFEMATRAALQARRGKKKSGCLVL

C=C(C)[C@@H]1CC[C@]2(CO)CC[C@]3(C)[C@H](CC[C@@H]4[C@@]5(C)CC[C@H](O)C(C)(C)[C@@H]5CC[C@]43C)[C@@H]12 [BETULIN]
fold change (FC) (Fibroblast [1]): 3.9
Activity (Fibroblast [2]): Active
fold change (FC) (Fibroblast [3]): 1.2
fold change (FC) (Keratinocyte [4]): 1.2
fold change (FC) (Fibroblast [5]): 10.9
fold change (FC) (Fibroblast [6]): 3.7
fold change (FC) (Keratinocyte [7]): 0.8
fold change (FC) (Fibroblast [8]): 3.3
fold change (FC) (Fibroblast [9]): 18
fold change (FC) (Fibroblast [10]): 23.5
fold change (FC) (Fibroblast [11]): 1.6
fold change (FC) (Keratinocyte [12]): 1.9
fold change (FC) (Fibroblast [13]): 55
fold change (FC) (Fibroblast [14]): 152
fold change (FC) (Fibroblast [15]): 1.4
fold change (FC) (Keratinocyte [16]): 1.6
Activity [17]: Active
fold change (FC) (Keratinocyte [18]): 2.2
fold change (FC) (Keratinocyte [19]): 1
fold change (FC) (Fibroblast [20]): 4.3
fold change (FC) (Fibroblast [21]): 24.4
fold change (FC) (Keratinocyte [22]): 4.3
Activity [23]: Active
fold change (FC) (Keratinocyte [24]): 6
fold change (FC) (Fibroblast [25]): 3.7
fold change (FC) (Keratinocyte [26]): 3.6
